Results from ChEMBL document CHEMBL4261484, “Design, synthesis and anticonvulsant-analgesic activity of new N-[(phenoxy)alkyl]- and N-[(phenoxy)ethoxyethyl]aminoalkanols” (Medchemcomm, 2017).
The source made the active and inactive calls.

How the values were obtained:
[1] = system: Mus musculus; test: Anticonvulsant activity in mouse assessed as protection against maximal electroshock-induced seizures at 100 mg/kg, ip; assay type: functional, organism-based
How it was run: (§1)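 Mice dosed ip; maximal seizures induced by auricular electroshock (25 mA, 500 V, 50 Hz, 0.2 s). Endpoint: hind-limb tonic extension; animals without it scored protected. Read-out is number protected over number tested.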

[2] = system: Mus musculus; test: Neurotoxicity in mouse assessed as motor impairment at 100 mg/kg, ip measured for one min by rotarod test; assay type: toxicity, organism-based; conditions: in vivo, 1 min
How it was run: (§2)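 Mice trained on an accelerating rotarod, then tested at least 24 h later after ip pretreatment, on a rod turning at 10 rpm. Neurotoxicity was scored as failure to stay on the rod for one minute. Read-out is mice impaired over mice tested.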

[3] = system: Mus musculus; test: Toxicity in mouse at 100 mg/kg, ip measured during maximal electroshock seizure test; assay type: organism-based; conditions: in vivo
[4] = system: Mus musculus; test: Neurotoxicity in mouse assessed as motor impairment at 30 mg/kg, ip measured for one min by rotarod test; assay type: toxicity, organism-based; conditions: in vivo, 1 min; how it was run: as §2
[5] = system: Mus musculus; test: Toxicity in mouse at 30 mg/kg, ip measured during maximal electroshock seizure test; assay type: organism-based; conditions: in vivo
[6] = system: Mus musculus; test: Anticonvulsant activity in mouse assessed as protection against maximal electroshock-induced seizures at 30 mg/kg, ip; assay type: functional, organism-based; how it was run: as §1
[7] = Protection index, ratio of TD50 for neurotoxicity in ip dosed mouse by rotarod test to ED50 for anticonvulsant activity in mouse by maximal electroshock seizure test; assay type: toxicity, organism-based; conditions: in vivo, read-out: Ratio TD50/ED50
[8] = system: Mus musculus; test: Anticonvulsant activity in mouse assessed as protection against maximal electroshock-induced seizures at 20 mg/kg, ip; assay type: functional, organism-based; how it was run: as §1
[9] = system: Mus musculus; test: Toxicity in mouse at 15 mg/kg, ip measured during maximal electroshock seizure test; assay type: organism-based; conditions: in vivo
[10] = system: Mus musculus; test: Anticonvulsant activity in ip dosed mouse assessed as protection against maximal electroshock-induced seizures; assay type: functional
How it was run: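 Mice were dosed ip. Maximal seizures were induced by auricular electrodes (25 mA, 500 V, 50 Hz, 0.2 s). Absence of hind-limb tonic extension counted as protection. […] Motor impairment was scored on a 10 rpm rotarod, giving TD50 the same way.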

[11] = Neurotoxicity in ip dosed mouse assessed as motor impairment measured for one min by rotarod test; assay type: toxicity, organism-based; conditions: in vivo; how it was run: as §2
[12] = system: Mus musculus; test: Toxicity in mouse at 20 mg/kg, ip measured during maximal electroshock seizure test; assay type: organism-based; conditions: in vivo
[13] = system: Mus musculus; test: Toxicity in mouse at 10 mg/kg, ip measured during maximal electroshock seizure test; assay type: organism-based; conditions: in vivo
[14] = system: Mus musculus; test: Toxicity in mouse at 25 mg/kg, ip measured during maximal electroshock seizure test; assay type: organism-based; conditions: in vivo
[15] = system: Mus musculus; test: Anticonvulsant activity in mouse assessed as increase in electroconvulsive threshold at 20 mg/kg, ip by maximal electroshock seizure threshold test relative to control; assay type: functional
[16] = Cytotoxicity against mouse CRL-2541 cells assessed as effect on cell viability at 10 to 250 uM after 24 hrs by MTT assay; assay type: cell-based
[17] = system: Mus musculus; test: Anticonvulsant activity in mouse assessed as protection against subcutaneous pentylenetetrazole-induced seizures at 100 mg/kg, ip measured for 30 mins post pentylenetetrazole challenge at 0.5 hrs after compound dosing relative to control; assay type: functional
[18] = system: HepG2; test: Cytotoxicity against human HepG2 cells assessed as effect on cell viability at 10 to 250 uM after 24 hrs by neutral red assay; assay type: cell-based; conditions: hepg2, 24 h
How it was run: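 HepG2 cells seeded at 5 × 10^4 per well, then after 24 h given medium with 10–250 μM for 24 h. Viability by neutral red staining, OD 570 nm. Results are % of control ± SEM, three independent experiments.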

[19] = system: Mus musculus; test: Neurotoxicity in mouse assessed as motor impairment by measuring loss of coordination at 32 mg/kg, ip measured for 60 secs by chimney test relative to control; assay type: toxicity, organism-based; conditions: in vivo, 1 min
How it was run: (§3)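 Mice dosed ip; trained, selected animals placed in a horizontal tube 25 cm long and 2.5 cm in diameter, then tube reversed so mice must climb out backward. Read-outs: escape time (s) ± SEM and % animals losing coordination versus control. Unpaired t test.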

[20] = system: HepG2; test: Cytotoxicity against human HepG2 cells assessed as effect on cell viability at 10 to 250 uM after 24 hrs by MTT assay; assay type: cell-based; conditions: hepg2, 24 h
How it was run: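 HepG2 cells grown in MEM with 10% FBS (37 °C, 5% CO2) and seeded at 1 × 10^4. After overnight culture, exposed to 10–250 μM for 24 h. MTT for 3 h, formazan dissolved, OD 570 nm. Viability is % of control ± SEM from three independent experiments.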

[21] = system: Mus musculus; test: Anticonvulsant activity in mouse assessed as protection against subcutaneous pentylenetetrazole-induced seizures by measuring latency time of tonic seizures at 30 mg/kg, ip measured for 30 mins post pentylenetetrazole challenge at 0.5 hrs after compound dosing (reference value: 562.8 to 614.9 secs); assay type: functional
[22] = system: Mus musculus; test: Toxicity in mouse assessed as effect on spontaneous activity at 32 mg/kg, ip measured for 30 mins by photoresistor actometer relative to control; assay type: organism-based; conditions: in vivo, 0.5 h
How it was run: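 Mice dosed ip; locomotor activity by photoresistor actometers counting light-beam interruptions. Each mouse was habituated 30 min in a cage, then crossings were counted over a 30 min session. Data are mean ± SEM and % change vs control; unpaired t test.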

[23] = system: Mus musculus; test: Anticonvulsant activity in mouse assessed as current strength required to induce tonic hind-limb extension in 50% of the animals at 20 mg/kg, ip by maximal electroshock seizure threshold test (reference value: 6.05 to 8.13 mA); assay type: functional
[24] = system: Mus musculus; test: Anticonvulsant activity in mouse assessed as protection against maximal electroshock-induced seizures at 10 mg/kg, ip; assay type: functional, organism-based; how it was run: as §1
[25] = system: Mus musculus; test: Analgesic activity in mouse assessed as decrease in time of paw licking during phase 1 at 32 mg/kg, ip measured for 5 mins by formalin test relative to control; assay type: functional; design: scale not given: the % may be the effect or the level left
How it was run: (§4)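 Formalin test in mice: 20 μL of 5% formalin injected intraplantarly into the right hind paw. Each mouse was observed alone in a glass beaker for 30 min. Time (s) spent licking or biting the injected paw was recorded at 0–5 min (acute phase) and 15–30 min (inflammatory phase).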

[26] = system: Mus musculus; test: Analgesic activity in mouse assessed as decrease in time of paw licking during phase 2 at 32 mg/kg, ip measured for 15 to 30 mins by formalin test relative to control; assay type: functional; design: scale not given: the % may be the effect or the level left; how it was run: as §4
[27] = system: Mus musculus; test: Anticonvulsant activity in mouse assessed as protection against subcutaneous pentylenetetrazole-induced seizures by measuring latency time of tonic seizures at 100 mg/kg, ip measured for 30 mins post pentylenetetrazole challenge at 0.5 hrs after compound dosing (reference value: 562.8 to 614.9 secs); assay type: functional
[28] = system: Mus musculus; test: Neurotoxicity in mouse assessed as motor impairment by measuring time of escaping from chimney at 32 mg/kg, ip measured for 60 secs (reference value: 8.87 +/- 1.79 secs); assay type: toxicity, organism-based; conditions: in vivo, 1 min; how it was run: as §3
[29] = system: Mus musculus; test: Anticonvulsant activity in mouse assessed as protection against subcutaneous pentylenetetrazole-induced seizures at 30 mg/kg, ip measured for 30 mins post pentylenetetrazole challenge at 0.5 hrs after compound dosing relative to control; assay type: functional

## Cc1ccc(Cl)c(OCCN2CCC(O)CC2)c1
[1]
  Activity: Active
[2]
  Activity: Toxic
[3]
  Activity: Non-Toxic

## Cc1ccc(Cl)c(OCCCCNC(C)CO)c1 (racemic)
[1]
  Activity: Active
[2]
  Activity: Toxic
[4]
  Activity: Non-Toxic
[5]
  Activity: Non-Toxic
[6]
  Activity: inactive
[3]
  Activity: Non-Toxic

## CCC(CO)NCCCCOc1cc(C)ccc1Cl (racemic)
[1]
  Activity: Active
[2]
  Activity: Toxic
[4]
  Activity: Non-Toxic
[5]
  Activity: Non-Toxic
[3]
  Activity: Non-Toxic

## Cc1cccc(C)c1OCCOCCNCC(O)c1ccccc1 (racemic)
[7]
  selectivity ratio: 2.76
[8]
  Activity: Active
[1]
  Activity: Active
[9]
  Activity: Non-Toxic
[10]
  ED50: 13 mg/kg
[3]
  Activity: Non-Toxic
[11]
  TD50 at 1 min: 36 mg/kg
[12]
  Activity: Non-Toxic
[13]
  Activity: Non-Toxic

## CCC(CO)NCCOCCOc1cc(C)ccc1Cl (racemic)
[1]
  Activity: Active
[2]
  Activity: Toxic
[4]
  Activity: Non-Toxic

## Cc1cccc(C)c1OCCCCNCC(C)O (racemic)
[7]
  selectivity ratio: 1.6
[1]
  Activity: Active
[5]
  Activity: Non-Toxic
[10]
  ED50: 27.1 mg/kg
[3]
  Activity: Non-Toxic
[11]
  TD50 at 1 min: 43.3 mg/kg
[14]
  Activity: Non-Toxic

## Cc1cccc(Cl)c1OCCCCN[C@H]1CCCC[C@@H]1O.Cl (racemic)
[2]
  Activity: Toxic
[3]
  Activity: Toxic

## CCC(O)CNCCOCCOc1cc(Cl)ccc1C (racemic)
[1]
  Activity: Active
[2]
  Activity: Toxic
[5]
  Activity: Non-Toxic
[6]
  Activity: inactive
[3]
  Activity: Non-Toxic

## Cc1ccc(OCCN[C@H]2CCCC[C@@H]2O)c(C)c1 (racemic)
[15]
  Activity: 23.9%
[7]
  selectivity ratio: 2.41
[16]
  Activity: Non-Toxic
[1]
  Activity: Active
[17]
  Activity: 57.71%
[18]
  Activity: Non-Toxic
[10]
  ED50: 31.8 mg/kg
[19]
  Activity: 0%
[20]
  Activity: Non-Toxic
[3]
  Activity: Non-Toxic
[21]
  Time: 576.4 s
[11]
  TD50 at 1 min: 76.8 mg/kg
[22]
  Activity: 8.2%
[23]
  Activity: 9.33 mA
[24]
  Activity: inactive
[25]
  Activity: 18.55%
[26]
  Activity: 46.16%
[13]
  Activity: Toxic
[27]
  Time: 921 s
[28]
  Time: 4.75 s
[29]
  Activity: 2.42%

## Cc1cccc(Cl)c1OCCCCNC(C)CO (racemic)
[7]
  selectivity ratio: 2.4
[1]
  Activity: Active
[9]
  Activity: Non-Toxic
[10]
  ED50: 19.1 mg/kg
[3]
  Activity: Non-Toxic
[11]
  TD50 at 1 min: 45.7 mg/kg
[12]
  Activity: Non-Toxic

## Cc1cccc(C)c1OCC(C)N (stereo not given) [MEXILETINE]
[10]
  ED50: 20 mg/kg

## CC(C)NCC(O)COc1cccc2ccccc12 (stereo not given) [PROPRANOLOL]
[10]
  ED50: 15 mg/kg
